According to ChEMBL document CHEMBL4028855, “New Mandelalides Expand a Macrolide Series of Mitochondrial Inhibitors” (J Med Chem, 2017):
Activity calls are given as the source filed them. The rule behind the calls is not given here.

How the values were obtained:
[1] = system: NCI-H460; experiment: Cytotoxicity against human NCI-H460 cells assessed as reduction in cell viability measured after 48 hrs by MTT assay; format: functional, cell-based; settings: NCI-H460, 48 h
Summary of the method: (§1)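 Cells grown at 37 °C, 5% CO2 and seeded 16−18 h before treatment. Exposed to increasing concentrations or vehicle (0.1% DMSO) for 48 h. Viability read by MTT, with vehicle-treated cells set as 100%. Mean ± SE, n = 3 wells, at least three independent comparisons. EC50 obtained by nonlinear regression fit to a logistic equation.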

[2] = species: Homo sapiens; experiment: Inhibition of mitochondrial ATP synthase activity in human NCI-H292 cells assessed as decrease in basal oxygen consumption rate at 1 uM at 32 mins followed by addition of FCCP at 87 mins and rotenon /Antimycin A at 135 mins by real-time metabolic flux analysis; format: cell-based
[3] = (§2) Inhibition of bovine heart mitochondrial ATP synthase activity assessed as decrease in ATP-dependent NADH oxidation measured every 30 secs for 30 mins by colorimetric assay relative to control; set-up: species or system Bos taurus
[4] = system: HeLa; experiment: Cytotoxicity against human HeLa cells assessed as reduction in cell viability measured after 48 hrs by MTT assay
[5] = species: Bos taurus; experiment: Inhibition of bovine heart mitochondrial ATP synthase activity assessed as decrease in ATP-dependent NADH oxidation at 12.5 uM measured every 30 secs for 30 mins by colorimetric assay relative to control
[6] = species: Homo sapiens; experiment: Inhibition of mitochondrial ATP synthase activity in human NCI-H292 cells assessed as decrease in oxygen consumption rate at 1 uM at 32 mins followed by addition of 1 uM FCCP at 87 mins and 0.5 uM rotenon /Antimycin A at 135 mins measured by real-time metabolic flux analysis; format: cell-based
[7] = system: HeLa; experiment: Induction of apoptosis in human HeLa cells assessed as caspase-3/7 activation at 1 to 300 nM incubated for 24 hrs measured by luminescence-based Caspase-Glo assay
[8] = system: HeLa; experiment: Cytotoxicity against human HeLa cells assessed as reduction in cell viability at 0.03 to 300 nM after 72 hrs in presence of 2-deoyxglucose by MTT assay; format: functional, cell-based
[9] = system: HEK-293T; experiment: Cytotoxicity against HEK293T cells assessed as decrease in cell viability measured after 48 hrs by MTT assay; format: cell-based; settings: human; summary of the method: as §1
[10] = Safety index, ratio of compound EC50 to Oligomycin A EC50 for cytotoxicity against HEK293T cells; format: cell-based, HEK-293T; settings: human, read-out: Ratio EC50
Summary of the method: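 HEK 293T cells were grown in DMEM with 10% FBS, 2 mM L-glutamine and 1% penicillin/streptomycin at 37 °C and 5% CO2. They were seeded at two starting densities 16−18 h before treatment with increasing concentrations of test compound or oligomycin A (final DMSO ≤0.1%). Viability was read by MTT relative to vehicle (100%), with EC50s fit by nonlinear logistic regression and compared as a ratio.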

[11] = system: NCI-H460; experiment: Cytotoxicity against human NCI-H460 cells assessed as reduction in cell viability measured after 72 hrs by MTT assay; settings: NCI-H460, 72 h
[12] = system: HeLa; experiment: Cytotoxicity against human HeLa cells at 10000 cells per well assessed as cell viability at 100 to 1000 nM after 48 hrs by MTT assay relative to control; format: functional
[13] = system: HeLa; experiment: Cytotoxicity against human HeLa cells at 6000 cells per well assessed as cell viability at 100 to 1000 nM after 48 hrs by MTT assay relative to control; format: functional
[14] = system: HeLa; experiment: Cytotoxicity against human HeLa cells at 2000 cells per well assessed as decrease in cell viability at 100 to 1000 nM after 48 hrs by MTT assay relative to control; format: functional
[15] = species: Bos taurus; experiment: as §2
[16] = species: Homo sapiens; experiment: Inhibition of mitochondrial ATP synthase activity in human NCI-H292 cells assessed as decrease in oxygen consumption rate at 1 uM at 135 mins after FCCP treatment at 87 mins by real-time metabolic flux analysis; format: cell-based
[17] = species: Homo sapiens; experiment: Inhibition of mitochondrial ATP synthase activity in human NCI-H292 cells assessed as decrease in oxygen consumption rate at 1 uM at 87 mins followed by addition of rotenon /Antimycin A at 135 mins measured by real-time metabolic flux analysis; format: cell-based
[18] = system: HeLa; experiment: Cytotoxicity against human HeLa cells assessed as reduction in cell viability at […] after 72 hrs by MTT assay; format: functional, cell-based
[19] = system: HeLa; experiment: Cytotoxicity against human HeLa cells at 6000 cells per well assessed as decrease in cell viability up to 1 uM after 48 hrs by MTT assay; format: functional, cell-based
[20] = system: HeLa; experiment: Cytotoxicity against human HeLa cells at 10000 cells per well assessed as decrease in cell viability up to 1 uM after 48 hrs by MTT assay; format: functional, cell-based
[21] = system: HeLa; experiment: Cytotoxicity against human HeLa cells at 2000 cells per well assessed as decrease in cell viability at 0.25 to 1 uM after 48 hrs by MTT assay relative to control; format: functional
[22] = system: HeLa; experiment: Cytotoxicity against human HeLa cells assessed as reduction in cell viability up to 1000 nM measured after 48 hrs by MTT assay; format: functional, cell-based; summary of the method: as §1
[23] = species: Bos taurus; experiment: Inhibition of bovine heart mitochondrial ATP synthase activity assessed as decrease in ATP-dependent NADH oxidation at 1 uM measured every 30 secs for 30 mins by colorimetric assay relative to control

For `CCCC(=O)O[C@H]1C[C@H]2C[C@@H](O)C[C@@H](C[C@@H](C)/C=C/C=C\C[C@@H]3O[C@@H](C[C@@H]3C)[C@@H](O)C[C@@H]3OC(=O)[C@]1(O)[C@@H]3O)O2`, the EC50 [1] was over 3 µM, the inhibition [2] was “inactive” and the IC50 [3] was 3.4 µM. For the same compound, the EC50 [4] was over 3 µM.
With `CCCC(=O)O[C@H]1[C@@H](OC)[C@H](O[C@@H]2C[C@@H]3C[C@H](OC(=O)CCC)[C@@]4(O)C[C@H](C[C@H](OC(C)=O)[C@@H]5C[C@H](C)[C@H](C/C=C\C=C\[C@H](C)C[C@H](C2)O3)O5)OC4=O)O[C@@H](C)[C@H]1OC(=O)CCC` the EC50 [1] was 0.79 µM and the EC50 [4] was over 3 µM.
With `CC[C@@H]1/C=C/C=C/C[C@H](C)[C@@H](O)[C@](C)(O)C(=O)[C@@H](C)[C@H](O)[C@@H](C)C(=O)[C@H](C)[C@@H](O)[C@H](C)/C=C/C(=O)O[C@H]2[C@@H](C)[C@@H](CC1)O[C@@]1(CC[C@@H](C)[C@@H](C[C@H](C)O)O1)[C@@H]2C` the inhibition [5] was “Active”, the inhibition [6] was “Active” and the inhibition [2] was “Active”.
For `CCCC(=O)O[C@H]1[C@@H](OC)[C@H](O[C@@H]2C[C@@H]3C[C@H](OC(=O)CCC)[C@@]4(O)C[C@H](C[C@H](O)[C@@H]5C[C@H](C)[C@H](C/C=C\C=C\[C@H](C)C[C@H](C2)O3)O5)OC4=O)O[C@@H](C)[C@H]1OC(=O)CCC`, the EC50 [1] was 0.91 µM and the EC50 [4] was 2 µM.
In the case of `CO[C@H]1[C@H](O[C@@H]2C[C@@H]3C/C=C/C(=O)O[C@H](CO)C[C@H](O)[C@@H]4C[C@H](C)[C@H](C/C=C\C=C\[C@H](C)C[C@H](C2)O3)O4)O[C@@H](C)[C@H](O)[C@H]1O`, the Activity [7] is reported as “Active”, the Activity [8] is reported as “Active” and the Activity [9] is reported as “Dose-dependent effect”. For the same compound, the selectivity ratio [10] was 13 to 30, the EC50 [11] was 0.011 µM and the Activity [12] was 85%. For the same compound, the Activity [13] was 85%, the Activity [14] was 25% and the inhibition [2] was “Active”. The IC50 [3] was 0.0022 µM, the inhibition [15] was “Dose-dependent effect” and the EC50 [4] was 0.0099 µM.
For `CCCC(=O)OC1C(=O)C(OC)C(O[C@@H]2C[C@@H]3C[C@H](OC(=O)CCC)[C@]4(O)C(=O)O[C@@H](C[C@H](O)[C@@H]5C[C@H](C)[C@H](C/C=C\C=C\[C@H](C)C[C@H](C2)O3)O5)[C@H]4O)OC1C` (some centres undefined), the EC50 [1] was 0.27 µM and the EC50 [4] was 0.05 µM.
Compound `CCCC(=O)O[C@H]1[C@@H](OC)[C@H](O[C@@H]2C[C@@H]3C[C@H](OC(C)=O)[C@@]4(O)C[C@H](C[C@H](OC(C)=O)[C@@H]5C[C@H](C)[C@H](C/C=C\C=C\[C@H](C)C[C@H](C2)O3)O5)OC4=O)O[C@@H](C)[C@H]1OC(=O)CCC` has an EC50 [1] of 2.4 µM and an EC50 [4] of over 3 µM.
`CCCCCCCC(=O)OC[C@@H]1C[C@H](O)[C@@H]2C[C@H](C)[C@H](C/C=C\C=C\[C@H](C)C[C@@H]3C[C@H](O[C@@H]4O[C@@H](C)[C@H](O)[C@@H](O)[C@H]4OC)C[C@H](C/C=C/C(=O)O1)O3)O2` showed an EC50 [1] of 0.0098 µM and an EC50 [4] of 0.0028 µM.
For `CCCC(=O)O[C@H]1C[C@H]2C[C@@H](O[C@@H]3O[C@@H](C)[C@@H](O)[C@@H](O)[C@H]3OC)C[C@@H](C[C@@H](C)/C=C/C=C\C[C@@H]3O[C@@H](C[C@@H]3C)[C@@H](O)C[C@H]3C[C@@]1(O)C(=O)O3)O2`, the EC50 [1] was 0.044 µM, the inhibition [16] was “Active” and the inhibition [6] was “Active”. The inhibition [17] was “Active”, the inhibition [2] was “Active” and the EC50 [4] was 0.016 µM.
`CCCC(=O)O[C@H]1[C@@H](OC)[C@H](O[C@@H]2C[C@@H]3C[C@H](O)[C@]4(O)C(=O)O[C@@H](C[C@H](O)[C@@H]5C[C@H](C)[C@H](C/C=C\C=C\[C@H](C)C[C@H](C2)O3)O5)[C@H]4O)O[C@@H](C)[C@H]1OC(=O)CCC` gave an EC50 [1] of 2 µM and an EC50 [4] of 1.9 µM.
For `OC[C@H]1OC(O)C[C@@H](O)[C@@H]1O` (some centres undefined), the Activity [18] was “Active”, the Activity [19] was “inactive” and the Activity [20] was “inactive”. The Activity [21] was 50%.
In the case of `COC(=O)/C=C/C[C@H]1C[C@@H](O[C@@H]2O[C@@H](C)[C@H](O)[C@@H](O)[C@H]2OC)C[C@@H](C[C@@H](C)/C=C/C=C\C[C@@H]2O[C@H]([C@@H](O)C[C@H](O)CO)C[C@@H]2C)O1`, the Activity [22] is reported as “inactive”.
Compound `CCCC(=O)O[C@H]1C[C@H]2C[C@@H](O)C[C@@H](C[C@@H](C)/C=C/C=C\C[C@@H]3O[C@@H](C[C@@H]3C)[C@@H](O)C[C@@H]3OC(=O)[C@]1(O)[C@@H]3OC(=O)CCC)O2` has an EC50 [1] of 1.7 µM and an EC50 [4] of 0.66 µM.
In the case of `CCCCCC(=O)O[C@H]1C[C@H]2C[C@@H](O)C[C@@H](C[C@@H](C)/C=C/C=C\C[C@@H]3O[C@@H](C[C@@H]3C)[C@@H](O)C[C@@H]3OC(=O)[C@]1(O)[C@@H]3OC(=O)CCC)O2`, the EC50 [1] is reported as 2.6 µM and the EC50 [4] is reported as 0.33 µM.
For `CCCC(=O)O[C@H]1[C@@H](OC)[C@H](O[C@@H]2C[C@@H]3C[C@H](OC(=O)CCC)[C@]4(O)C(=O)O[C@@H](C[C@H](O)[C@@H]5C[C@H](C)[C@H](C/C=C\C=C\[C@H](C)C[C@H](C2)O3)O5)[C@H]4O)O[C@@H](C)[C@H]1OC(=O)CCC`, the EC50 [1] was over 3 µM and the EC50 [4] was over 3 µM.
For `COC[C@@H](C[C@H]1O[C@@](O)([C@H](O)[C@@H]2C[C@H](OC)[C@@H](O)CC/C=C(C)/C=C/[C@@H](O[C@@H]3O[C@@H](C)[C@H](OC)[C@@H](O)[C@@H]3O)[C@H](C)/C=C(C)/C=C(C)/C=C(\C)C(=O)O2)[C@H](C)[C@@H](O)[C@H]1C)O[C@H]1C[C@](C)(O)[C@@H](O[C@H]2C[C@@H](OC)[C@H](O)[C@@H](C)O2)[C@H](C)O1`, the inhibition [23] was “Active”.
